For data set [1], the system named is Mus musculus. In words: Toxicity in human HCT116 cells xenografted Rag1 knockout mouse assessed as mortality at 20 mg/kg, ip qd for 14 days. It counts as organism-based, HCT-116. Set-up: dose 20 mg/kg, route intraperitoneal. The note with it: in vivo, 336 h. The procedure, abridged:
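Age-matched specific pathogen-free female Rag1-/- mice bearing subcutaneous HCT-116 tumours (5 × 10⁶ cells inoculated in PBS), n = 7 per group. Drug given ip at 20 mg/kg once daily for 14 days in 7.5% DMSO/42.5% PEG-400/20% 2-hydroxypropyl-β-cyclodextrin/30% water; controls received vehicle alone. Bodyweight recorded daily; mice culled when weight loss exceeded 20% of starting weight.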
On the technique in general: In xenograft studies the graft and the host belong to different species.

The subject of data set [2] is Mus musculus. As to the kind of experiment: Toxicity in human HCT116 cells xenografted Rag1 knockout mouse assessed as body weight loss at 20 mg/kg, ip qd measured after 10 days relative to untreated control. It counts as organism-based, HCT-116. Particulars: in vivo, 240 h. Further details: dose 20 mg/kg, route intraperitoneal. In a few lines:
(§1)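 Female specific-pathogen-free Rag1−/− mice carrying subcutaneous HCT-116 tumours, given 20 mg/kg ip daily for 14 days in a DMSO/PEG-400/hydroxypropyl-β-cyclodextrin/water vehicle; controls received vehicle; n = 7 per group. Bodyweight recorded daily; mice culled if loss exceeded 20% of starting weight.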

The subject of a further data set is HCT-116. As to the kind of experiment: Antitumor activity against human HCT116 cells xenografted in Rag1 knockout mouse assessed as tumor growth inhibition at 20 mg/kg, ip qd for 14 days relative to untreated control. It counts as functional. Particulars: HCT-116, ip, 336 h, route intraperitoneal, read-out: GI. In a few lines:
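Female specific-pathogen-free Rag1−/− mice, age-matched, inoculated subcutaneously with 5×10⁶ HCT-116 cells in PBS. Dosed ip at 20 mg/kg q.d. for 14 days in 7.5% DMSO/42.5% PEG-400/20% hydroxypropyl-β-cyclodextrin/30% water; controls received vehicle only; n = 7 per group. Tumour volume measured three times weekly; 1-way ANOVA with Holm-Sidak comparison at study end.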

Data set [3] has as its system Mus musculus. As to the kind of experiment: Toxicity in human HCT116 cells xenografted Rag1 knockout mouse assessed as body weight loss at 20 mg/kg, ip qd measured up to day 10. Type of data set: organism-based, HCT-116. Particulars: in vivo. Set-up: dose 20 mg/kg, route intraperitoneal. In a few lines: as §1
In data set [4] the target is Phosphatidylinositol 4,5-bisphosphate 3-kinase catalytic subunit alpha isoform (Homo sapiens, UniProt P42336). In words: Inhibition of recombinant PI3K p110alpha using L-alpha-phosphatidylinositol as substrate and [gamma33P]ATP after 60 mins by thin layer chromatographic technique. In a few lines:
(§2)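 In-house recombinant class Ia PI3K isoform (0.1 µg) with L-α-phosphatidylinositol substrate in lipid kinase buffer (Tris–HCl pH 7.4, NaCl, EDTA), 1% DMSO final. Started with ATP mix (5 mM MgCl₂, 100 µM ATP plus [γ-³³P]ATP), 1 h at room temperature, stopped with 1 M HCl. Lipids extracted in two steps, separated by TLC, read by phosphorimager. Nine inhibitor concentrations; IC50 averaged over two experiments.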

Data set [5] can be described thus: Cytotoxicity against human NZB5 cells expressing wild type p110alpha assessed as inhibition of [3H]thymidine incorporation after 5 days. Type of data set: functional, cell-based. In a few lines:
(§3)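 Early-passage lab-derived lines in α-MEM with insulin, transferrin, selenite and 5% FBS. Seeded at 1000 cells/well; drug added in 10-fold steps up to 20 µM. Incubated five days under 5% O₂/5% CO₂/90% N₂, with ³H-thymidine (0.04 µCi/well) over the last 6 h. Duplicates per dose; least-squares exponential fit; IC50 is the concentration giving 50% less incorporation.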
In general terms: Dividing cells build labelled thymidine or BrdU into new DNA.

Data set [6] is described as follows: Cytotoxicity against human NZOV9 cells expressing p110alpha Y1021C mutant assessed as inhibition of [3H]thymidine incorporation after 5 days. Type of data set: functional, cell-based. In a few lines: as §3
Data set [7] concerns the target T1, Phosphatidylinositol 4,5-bisphosphate 3-kinase catalytic subunit delta isoform (Homo sapiens, UniProt O00329).
T1 sequence (O00329 whole entry): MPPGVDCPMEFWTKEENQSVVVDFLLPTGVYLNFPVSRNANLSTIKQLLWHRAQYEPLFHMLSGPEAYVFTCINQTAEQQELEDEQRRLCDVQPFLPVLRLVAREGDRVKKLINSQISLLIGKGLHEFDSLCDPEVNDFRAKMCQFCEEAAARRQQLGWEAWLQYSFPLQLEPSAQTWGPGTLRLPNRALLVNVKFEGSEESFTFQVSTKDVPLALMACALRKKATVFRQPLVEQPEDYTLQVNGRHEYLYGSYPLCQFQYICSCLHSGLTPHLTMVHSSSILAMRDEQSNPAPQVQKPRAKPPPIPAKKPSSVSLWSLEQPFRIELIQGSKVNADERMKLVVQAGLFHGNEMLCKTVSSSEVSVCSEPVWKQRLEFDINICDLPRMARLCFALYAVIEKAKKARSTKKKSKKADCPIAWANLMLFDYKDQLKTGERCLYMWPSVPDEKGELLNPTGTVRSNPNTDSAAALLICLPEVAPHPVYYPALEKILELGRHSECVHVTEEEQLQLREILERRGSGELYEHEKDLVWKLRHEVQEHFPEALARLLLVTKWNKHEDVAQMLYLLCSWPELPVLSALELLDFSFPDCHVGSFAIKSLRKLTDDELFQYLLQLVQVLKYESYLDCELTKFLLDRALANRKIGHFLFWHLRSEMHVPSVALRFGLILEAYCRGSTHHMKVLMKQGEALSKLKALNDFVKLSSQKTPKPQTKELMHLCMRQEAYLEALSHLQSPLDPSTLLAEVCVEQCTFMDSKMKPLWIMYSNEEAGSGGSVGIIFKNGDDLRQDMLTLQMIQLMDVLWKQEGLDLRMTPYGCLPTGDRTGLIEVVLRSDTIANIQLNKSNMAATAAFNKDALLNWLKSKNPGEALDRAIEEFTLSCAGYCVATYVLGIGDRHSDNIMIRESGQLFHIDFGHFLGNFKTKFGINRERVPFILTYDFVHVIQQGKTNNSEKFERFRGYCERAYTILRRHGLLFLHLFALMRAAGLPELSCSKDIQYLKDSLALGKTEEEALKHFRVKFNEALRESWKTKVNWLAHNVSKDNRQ
As to the kind of experiment: Inhibition of recombinant PI3K p110delta using L-alpha-phosphatidylinositol as substrate and [gamma33P]ATP after 60 mins by thin layer chromatographic technique. In a few lines: as §2

Data set [8] deals with Phosphatidylinositol 4,5-bisphosphate 3-kinase catalytic subunit beta isoform (Homo sapiens, UniProt P42338). In words: Inhibition of recombinant PI3K p110beta using L-alpha-phosphatidylinositol as substrate and [gamma33P]ATP after 60 mins by thin layer chromatographic technique. The procedure, abridged:
as §2

Data set [9] can be described thus: Selectivity ratio of IC50 for PI3K p110delta to IC50 for PI3K p110alpha.
A short description of data set [10]: Selectivity ratio of IC50 for PI3K p110beta to IC50 for PI3K p110alpha.

Structures are written as SMILES. Where only a bound is given, the exact number is not on record here.

Sequence of Phosphatidylinositol 4,5-bisphosphate 3-kinase catalytic subunit alpha isoform (P42336 whole entry, canonical isoform): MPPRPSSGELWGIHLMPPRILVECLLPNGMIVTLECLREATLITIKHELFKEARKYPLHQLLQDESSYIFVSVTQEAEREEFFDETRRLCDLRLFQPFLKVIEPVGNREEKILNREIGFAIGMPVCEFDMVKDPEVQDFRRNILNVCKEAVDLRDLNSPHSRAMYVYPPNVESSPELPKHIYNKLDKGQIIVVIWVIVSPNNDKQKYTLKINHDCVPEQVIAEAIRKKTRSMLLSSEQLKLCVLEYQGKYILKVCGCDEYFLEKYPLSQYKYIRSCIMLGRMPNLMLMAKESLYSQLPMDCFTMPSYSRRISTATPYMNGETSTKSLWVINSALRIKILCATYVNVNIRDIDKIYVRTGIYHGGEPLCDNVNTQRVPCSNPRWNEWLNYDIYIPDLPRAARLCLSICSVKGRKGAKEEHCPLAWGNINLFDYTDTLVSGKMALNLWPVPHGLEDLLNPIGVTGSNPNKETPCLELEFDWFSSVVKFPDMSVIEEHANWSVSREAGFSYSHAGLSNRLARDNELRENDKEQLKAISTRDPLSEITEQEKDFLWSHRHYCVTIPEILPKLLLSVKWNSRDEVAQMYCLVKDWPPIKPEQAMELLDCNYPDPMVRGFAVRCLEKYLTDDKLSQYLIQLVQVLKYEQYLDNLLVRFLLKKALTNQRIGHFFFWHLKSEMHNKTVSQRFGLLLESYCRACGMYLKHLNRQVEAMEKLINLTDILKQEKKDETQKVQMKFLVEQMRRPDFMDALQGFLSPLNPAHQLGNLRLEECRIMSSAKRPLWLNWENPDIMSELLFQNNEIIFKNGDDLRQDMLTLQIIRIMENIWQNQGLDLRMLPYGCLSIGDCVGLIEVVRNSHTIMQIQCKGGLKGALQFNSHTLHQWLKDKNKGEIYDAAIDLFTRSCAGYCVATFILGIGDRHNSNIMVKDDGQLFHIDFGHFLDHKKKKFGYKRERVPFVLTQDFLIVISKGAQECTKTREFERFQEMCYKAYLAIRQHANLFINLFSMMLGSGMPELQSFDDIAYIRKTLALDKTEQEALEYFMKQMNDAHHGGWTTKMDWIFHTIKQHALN
Sequence of Phosphatidylinositol 4,5-bisphosphate 3-kinase catalytic subunit beta isoform (P42338 whole entry, canonical isoform): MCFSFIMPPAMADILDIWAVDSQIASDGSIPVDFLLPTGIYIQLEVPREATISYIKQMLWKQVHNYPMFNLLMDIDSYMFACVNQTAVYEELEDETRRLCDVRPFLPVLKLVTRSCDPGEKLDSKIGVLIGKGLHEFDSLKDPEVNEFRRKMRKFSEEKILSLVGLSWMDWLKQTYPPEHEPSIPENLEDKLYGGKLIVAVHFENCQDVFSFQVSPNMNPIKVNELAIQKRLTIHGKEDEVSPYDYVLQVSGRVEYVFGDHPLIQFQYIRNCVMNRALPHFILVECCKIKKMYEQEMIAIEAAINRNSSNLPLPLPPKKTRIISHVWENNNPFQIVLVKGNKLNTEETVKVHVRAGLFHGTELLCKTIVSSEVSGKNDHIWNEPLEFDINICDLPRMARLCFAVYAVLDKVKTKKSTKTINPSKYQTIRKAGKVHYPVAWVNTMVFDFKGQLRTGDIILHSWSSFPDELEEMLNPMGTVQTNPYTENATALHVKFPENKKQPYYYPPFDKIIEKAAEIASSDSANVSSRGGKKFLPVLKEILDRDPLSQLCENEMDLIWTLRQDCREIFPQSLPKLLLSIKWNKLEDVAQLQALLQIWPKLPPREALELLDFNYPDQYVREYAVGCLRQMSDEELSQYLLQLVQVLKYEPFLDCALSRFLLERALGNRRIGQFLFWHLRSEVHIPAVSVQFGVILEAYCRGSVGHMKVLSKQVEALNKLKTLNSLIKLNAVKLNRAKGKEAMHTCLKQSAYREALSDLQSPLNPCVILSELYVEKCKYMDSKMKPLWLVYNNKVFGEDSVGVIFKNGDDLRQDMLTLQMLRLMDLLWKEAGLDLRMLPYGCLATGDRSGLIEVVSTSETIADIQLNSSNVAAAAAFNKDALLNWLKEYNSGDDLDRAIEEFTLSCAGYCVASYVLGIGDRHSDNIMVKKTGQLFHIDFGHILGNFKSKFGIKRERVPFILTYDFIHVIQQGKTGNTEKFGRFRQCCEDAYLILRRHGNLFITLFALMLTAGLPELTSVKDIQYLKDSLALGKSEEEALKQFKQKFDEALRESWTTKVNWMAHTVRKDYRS

For `Cc1ccc([N+](=O)[O-])cc1S(=O)(=O)N(C)/N=C/c1cnc2ccc(Br)cn12`, the Activity result with Mus musculus [1] was “Non-toxic”; in the data set with Mus musculus [2], 15%; in the data set with Mus musculus [3], “Non-toxic”. The inhibition in vivo at 20 mg/kg in the data set on HCT-116 is 23.2%.
As to `Cc1ccc([N+](=O)[O-])cc1S(=O)(=O)N(C)/N=C/c1cnn2ccc(C3CC3)cc12`, the IC50 in data set [4] is 1100 nM; in data set [5] it was 740 nM; in data set [6], 670 nM; in [7], over 1000 nM; in [8], over 1000 nM.
On to `C=Cc1ccn2ncc(/C=N/N(C)S(=O)(=O)c3cc([N+](=O)[O-])ccc3C)c2c1`, for which the IC50 in [4] was 130 nM; in data set [5], 990 nM; in data set [6] it was 580 nM; in data set [7], over 1000 nM; in data set [8], over 1000 nM.
Take `C/C(=N\NS(=O)(=O)c1cc([N+](=O)[O-])ccc1C)c1cnn2ccc(C#N)cc12`: the IC50 in data set [4] stood at 7 nM; in data set [5], 1100 nM; in [6], 2100 nM; in data set [7], 900 nM; in data set [8], 410 nM.
Take `Cc1ccc2c(/C=N/N(C)S(=O)(=O)c3cc([N+](=O)[O-])ccc3C)cnn2c1`: the IC50 was over 1000 nM in data set [4]; 10000 nM in [5]; 8000 nM in [6]; over 1000 nM in data set [7]; over 1000 nM in data set [8].
For the compound `CCC/C(=N\N(C)S(=O)(=O)c1cc([N+](=O)[O-])ccc1C)c1cnn2ccc(C#N)cc12`, the IC50 in data set [4] is 610 nM; in [5] it was 680 nM; in data set [6], 2300 nM; in data set [7] it was over 1000 nM; in [8], over 1000 nM.
For `CNC(=O)c1ccn2ncc(/C=N/N(C)S(=O)(=O)c3cc([N+](=O)[O-])ccc3C)c2c1`, the half-maximal inhibitory concentration (IC50) in data set [4] is over 1000 nM; in [5], 10000 nM; in data set [6] it was 10000 nM; in [7] it was over 1000 nM; in [8], over 1000 nM.
For the compound `COC(=O)c1ccn2ncc(/C=N/N(C)S(=O)(=O)c3cc([N+](=O)[O-])ccc3C)c2c1`, the IC50 in data set [4] is 360 nM; in data set [5], 1800 nM; in data set [6], 1500 nM; in data set [7], 690 nM; in [8], over 1000 nM.
For `CC/C(=N\NS(=O)(=O)c1cc([N+](=O)[O-])ccc1C)c1cnn2ccc(C#N)cc12`, in that order: 10 nM, 88 nM, 360 nM, 440 nM and over 1000 nM.
Take `Cc1ccc([N+](=O)[O-])cc1S(=O)(=O)N(C)/N=C/c1cnn2ccc(Br)cc12`: the half-maximal inhibitory concentration (IC50) was 3.8 nM in data set [4]; 310 nM in data set [5]; 50 nM in data set [6]; 150 nM in [7]; 230 nM in data set [8].
For the compound `CC/C(=N\N(C)S(=O)(=O)c1cc([N+](=O)[O-])ccc1C)c1cnn2ccc(C#N)cc12`, the IC50 in [4] is 390 nM; in data set [5], 410 nM; in [6], 3700 nM; in data set [7], over 1000 nM; in [8] it was over 1000 nM.
For the compound `COc1ccn2ncc(/C=N/N(C)S(=O)(=O)c3cc([N+](=O)[O-])ccc3C)c2c1`, the IC50 in data set [4] was 190 nM; in data set [5], 940 nM; in [6], 520 nM; in data set [7], over 1000 nM; in data set [8], over 1000 nM.
`Cc1ccc([N+](=O)[O-])cc1S(=O)(=O)N(C)/N=C/c1cnn2ccc(C(N)=O)cc12`: the half-maximal inhibitory concentration (IC50) is 530 nM in [4]; 600 nM in data set [5]; 10000 nM in [6]; over 1000 nM in data set [7]; over 1000 nM in data set [8].
Regarding `Cc1ccc([N+](=O)[O-])cc1S(=O)(=O)N(C)/N=C/c1cnn2ccccc12`, the Ratio IC50 in data set [9] stood at 40; in data set [10], 60. Also, the IC50 in data set [4] was 960 nM; in data set [5], 470 nM; in data set [6] it was 660 nM; in [7] it was 3400 nM; in data set [8], over 10000 nM.
Consider `CCc1ccn2ncc(/C=N/N(C)S(=O)(=O)c3cc([N+](=O)[O-])ccc3C)c2c1`, for which the IC50 in data set [4] was over 1000 nM; in [5], 410 nM; in data set [6], 560 nM; in data set [7], over 1000 nM; in [8] it was over 1000 nM.
`C#Cc1ccn2ncc(/C=N/N(C)S(=O)(=O)c3cc([N+](=O)[O-])ccc3C)c2c1`: the IC50 in [4] worked out at 2.4 nM; in data set [5], 160 nM; in data set [6], 110 nM; in [7], 41 nM; in data set [8] it was 30 nM.
In the case of `Cc1ccc([N+](=O)[O-])cc1S(=O)(=O)N(C)/N=C/c1cnn2cc(Br)ccc12`, the concentration for half-maximal inhibition (IC50) in [4] was over 1000 nM; in data set [5], over 20000 nM; in data set [6], 4500 nM; in data set [7], over 1000 nM; in [8], over 1000 nM.
As to `Cc1ccc([N+](=O)[O-])cc1S(=O)(=O)N(C)/N=C/c1cnn2cccc(Br)c12`, the IC50 in [4] was over 1000 nM; in [5], over 20000 nM; in data set [6] it was 6500 nM; in [7] it was over 1000 nM; in [8] it was over 1000 nM.
Turning to `Cc1ccc([N+](=O)[O-])cc1S(=O)(=O)N(C)/N=C/c1cnn2ccc(C(F)(F)F)cc12`, the IC50 in data set [4] was 150 nM; in data set [5], 70 nM; in data set [6], 90 nM; in data set [7], over 1000 nM; in data set [8], over 1000 nM.

Usually IC50 stands for the concentration at which inhibition is half-maximal.

The values above are taken from ChEMBL document CHEMBL1926509, “Discovery of pyrazolo[1,5-a]pyridines as p110α-selective PI3 kinase inhibitors” (Bioorg Med Chem, 2012).
